Assay results collected from several papers.
Compare with care: the assays were run in different laboratories. pKi: −log10 of the molar value.
Target: Cannabinoid receptor 2 (CNR2, Homo sapiens, UniProt P34972)
Observed: ligand displacement
Technique: radioligand

CCOC(=O)C(CC)(CCCSC)NC(=O)c1ccc(C2CC2)c(Cc2ccc(F)cc2)n1 (stereo not drawn)
pKi (cell membranes): 8.89

CC1(C)C(C(=O)c2cn(CCCCCF)c3ccccc23)C1(C)C
pKi (cell membranes): 8.67

CCCCCn1c2ccccc2c2cc(C(=O)N3CCN(CC(=O)NC(C)(C)C)CC3)ccc21
pKi: 5.70

CCCCCc1cc(O)c2c(c1)OC(C)(C)c1ccc(C)cc1-2
pKi (cell membranes): 7.14

CCOC(=O)C(CC)(CCCSCCOCCOCCOCCNC(=O)OC(C)(C)C)NC(=O)c1ccc(C2CC2)c(Cc2ccc(F)cc2)n1 (stereo not drawn)
pKi (cell membranes): 6.86

CCCCCc1cc(O)c(C/C=C(\C)CCC2OC2(C)C)c(O)c1 (stereo not drawn)
pKi (cell membranes): 5.33

Cc1c(C(=O)Nc2ccc(C(F)(F)F)cn2)nc(-c2ccc(Cl)cc2Cl)n1-c1ccc(OS(=O)(=O)CCC(F)(F)F)cc1
pKi (cell membranes): 8.31

CCOC(=O)C(CC)(CCCSCCOCCOCCNc1ccc([N+](=O)[O-])c2nonc12)NC(=O)c1ccc(C2CC2)c(Cc2ccc(F)cc2)n1 (racemic)
pKi (cell membranes): 7.66

CCCc1cc(O)c2c(c1)OC(C)(C)[C@@H]1CCC(C)=C[C@@H]21
pKi (cell membranes): 6.98

CCOC(=O)[C@H](CSC)NC(=O)c1ccc(C2CC2)c(Cc2ccc(F)cc2)n1
pKi (cell membranes): 8.49

CCCCCc1cc(O)c2c(c1)OC(C)(C)c1cc(O)c(C)cc1-2
pKi (cell membranes): 7.96

CC/C(=C(\c1ccc(O)cc1)c1ccc(OCCN(C)C)cc1)c1ccccc1
pKi (cell membranes): 6.05

CCCCCc1cc(O)c2c(c1)OC(C)(C)[C@@H]1CC[C@](C)(O)[C@@H](O)[C@@H]21
pKi (cell membranes): 5.67

Cc1nonc1Cn1nnc2c(N3CC[C@H](O)C3)nc(C(C)(C)C)nc21
pKi (cell membranes): 7.96

CCCCC/C=C\C/C=C\C/C=C\C/C=C\CCCC(=O)NCCCl
pKi (cell membranes): 5.28
